ATG4B inhibitor: inhibitors of human ATG4B cysteine protease | inhibition, % at 8.33 µM | actives 0.51% (n = 340,000) | Q9Y4P1 | ATG4B cleavage of LC3-PLA2, NBD-HPC fluorescence, 1 h | AID 504462; in the data active = inhibition above about 40%
SMARCA2 act: increases SMARCA2 function in MMTV reporter cells | MG213 cells, MMTV-luciferase reporter, dexamethasone, overnight | activation, % at 9.1 µM | actives 1% (n = 370,000) | AID 652017; in the data active = activation above about 7.8%;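 also: 0% = vehicle wells and 100% = reference activator wells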
MC4R ag barr: agonists of human melanocortin 4 receptor (MC4R) beta-arrestin. AID 540308. actives 0.98% (n = 360,000). P32245. U2OS MC4R beta-arrestin complementation, luminescence; percent of melanotan II response, DMSO zero. activation, % at 8.9 µM;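 active = activation above a per-plate cutoff, the mean activation of sample wells on that plate plus 3 SD, cut at about 8% in these data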
Target sequence (P32245 whole entry, looked up): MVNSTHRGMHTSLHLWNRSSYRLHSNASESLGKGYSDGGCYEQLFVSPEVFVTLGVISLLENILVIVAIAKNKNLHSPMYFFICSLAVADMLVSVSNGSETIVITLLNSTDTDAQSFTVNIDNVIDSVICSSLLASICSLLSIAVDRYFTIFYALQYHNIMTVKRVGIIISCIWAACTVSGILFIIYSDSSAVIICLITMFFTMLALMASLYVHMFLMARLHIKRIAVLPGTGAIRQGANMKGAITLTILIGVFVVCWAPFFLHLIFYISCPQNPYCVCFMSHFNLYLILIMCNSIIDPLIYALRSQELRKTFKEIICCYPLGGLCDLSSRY
MPTP block: blocks calcium-induced mitochondrial swelling | isolated mouse mitochondria, Ca2+ swelling absorbance, 30 min | inhibition, % at 10 µM | actives 1.4% (n = 360,000) | AID 602449;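 active = inhibition of 50% or more, scaled per plate between neutral and stimulator controls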;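 also: 0% = DMSO wells given calcium and 100% = 1 mM EGTA wells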
MC4R antagonist: antagonists of human melanocortin 4 receptor (MC4R); AID 540295; MC4R-expressing cells, MTII-stimulated cAMP, LANCE TR-FRET; inhibition, % at 6.5 µM; P32245; actives 0.48% (n = 360,000);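 active = inhibition above its plate's cutoff, the mean of tested wells on that plate plus 3 SD, cut at about 29% in these data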;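 also: 0% = Melanotan II alone and 100% = Melanotan II plus saturating MCL0020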
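Material – human MC4R-expressing U2OS cells · Repeats – no replicates · Detection – TR-FRET with Eu-cAMP and labeled anti-cAMP, 671 nm · Times – compound 30 min, challenge 1 h, detection 1 h · Compound – single nominal compound dose of 6.5 µM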
ATG4B confirm: confirmation of human ATG4B inhibitors; shares compounds with ATG4B inhibitor; ATG4B protease fluorescent substrate cleavage assay; inhibition, % at 8.33 µM; actives 92% (n = 320); AID 504757; in the data active = inhibition above about 39%
PLA2 ctr: counter-screen for ATG4B inhibitors: human phospholipase A2; shares compounds with ATG4B inhibitor; purified PLA2, NBD-C6-HPC fluorescence, 45 min; inhibition, % at 8.33 µM; actives 66% (n = 1,600); AID 588402; in the data active = inhibition above about 50%
Target sequence (P04054 whole entry, looked up): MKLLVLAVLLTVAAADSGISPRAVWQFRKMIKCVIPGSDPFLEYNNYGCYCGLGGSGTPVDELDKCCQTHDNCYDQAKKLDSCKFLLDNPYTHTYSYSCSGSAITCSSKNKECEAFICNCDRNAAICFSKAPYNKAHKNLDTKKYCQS
* marks the source's active call; other numbers are inactive results; nt = no result shown. An excerpt weighted towards active compounds, which were near 4.1% of everything screened.

SMILES	ATG4B inhibitor	SMARCA2 act	MC4R ag barr	MPTP block	MC4R antagonist	PLA2 ctr	others
Nc1c(C(=O)O)sc2nc(-c3ccccc3)c3c(c12)CCCC3	9.9	0.4	-2.2	1.8	5.6	nt
Cc1ccc(C)c(S(=O)(=O)NCc2ccncc2)c1	-6.6	-5.4	-1.7	7.1	6.1	nt
C=CCN1C(c2ccc(Br)cc2)=CS/C1=C(/C#N)c1nnc(N2CCOCC2)n1-c1ccccc1	61.4*	3.2	0.9	3.4	20.5	69.9*
Cc1cc(C(=O)N2CCCC(C(=O)c3ccc(Oc4ccccc4)cc3)C2)n[nH]1 (stereo not given)	46.2*	-2.3	0.0	-0.7	14.7	38.7	ATG4B confirm=61.7*
Cc1ccc(C(=O)Nc2nc(-c3ccco3)c(-c3ccco3)s2)o1	40.4*	0.0	-2.5	-0.1	-2.4	47.3	ATG4B confirm=64.0*
C=CC[C@H]1c2ccccc2[C@H]2N3N=Cc4ccccc4[C@H]3[C@H](CCCC)C(=O)N2N1C(=O)c1ccccc1	nt	-3.1	nt	nt	nt	nt
Cc1ccc(OCc2ccc(C(=O)Nc3c(C)nn(Cc4c(F)c(F)c(F)c(F)c4F)c3C)o2)c([N+](=O)[O-])c1	66.8*	-6.4	1.0	2.2	9.9	75.9*
CN1C(=O)C(c2nnc(Nc3cccc4ccccc34)s2)C2CC1(C)Oc1ccccc12 (stereo not given)	88.8*	-4.0	3.8	-21.6	1.9	91.1*
COc1ccc(-c2[nH]c(-c3ccc(C(=O)O)cc3)nc2-c2ccccc2)cc1	2.7	2.6	-0.8	4.5	10.6	nt
O=S(=O)(Nc1c(S(=O)(=O)c2ccccc2)c2nc3ccccc3nc2n1C1CCCCC1)c1ccccc1	44.6*	-4.4	0.7	48.0	-13.5	50.1*
COc1ccc2c(c1)[C@@]1(NCCc3c1[nH]c1ccc(OC)cc31)C(=O)N2C	nt	-2.9	nt	nt	nt	nt
CCC(=O)Nc1nnc(Cc2ccccc2)s1	-3.2	5.5	-0.1	-0.3	6.6	nt
O=C(Nc1cccc([N+](=O)[O-])c1)C1C2CC/C=C\CCC21 (stereo not given)	54.0*	0.7	8.9*	34.0	7.2	66.0*
O=C(CSc1nc2ccccc2[nH]1)NN=Cc1ccccc1C(=O)O	nt	-2.1	nt	nt	nt	nt
Cc1cc(C)c(-c2c(N)cc(Br)cc2Br)c(N)c1	57.1*	0.7	3.3	0.5	15.8	65.2*
CCCCCCOC(=O)C[N+](C)(C)CCOC1CC2CCC1(C)C2(C)C (stereo not given)	10.4	-4.7	0.3	-2.0	3.6	nt
NC(=O)c1sc2nc3c(c(-c4ccc(Cl)cc4)c2c1N)CCCC3	48.7*	0.6	7.1	6.1	2.3	66.0*
CCc1ccc(-c2nc(CN3CCCC(C(=O)NCCc4ccc(OC)c(OC)c4)C3)c(C)o2)cc1 (stereo not given)	-8.2	-4.1	-1.2	6.2	5.2	nt
CCOC(=O)c1sc2ccccc2c1NC(=O)c1coc2ccccc2c1=O	52.6*	-2.1	-2.3	3.8	3.7	42.8
O=S(=O)(c1ccc(N2CCCC2)nc1)N1CCCC1	-0.7	-2.4	-0.6	-1.1	15.2	nt
COc1ccccc1C(=O)n1ccc2ccc(-c3ccc4ccn(Cc5ccccc5)c4c3)cc21	nt	-2.9	nt	nt	nt	nt
CCCN(CC1CC1)C(=O)CSc1ncnc2sc(C)c(C)c12	52.9*	-3.8	-0.4	-2.4	-6.6	56.3*
CCCc1ccc(OC(=O)c2cccs2)cc1	43.5*	-1.3	-0.5	-0.4	-3.6	27.8	ATG4B confirm=70.5*
S=C(NCc1cccs1)Nc1cccc(Cl)c1Cl	51.5*	0.4	0.1	11.6	5.0	52.5*
O=C(C(=O)N1CCN(S(=O)(=O)c2cccc3ccccc23)CC1)c1cccc(C(F)(F)F)c1	nt	-2.1	nt	nt	nt	nt
SMILES	ATG4B inhibitor	SMARCA2 act	MC4R ag barr	MPTP block	MC4R antagonist	PLA2 ctr	others
CCc1ccc(CCNC(=O)OC2CC3CC2[C@H]2CCCCN2[C@H]3C)cc1 (stereo not given in full)	nt	-2.6	nt	nt	nt	nt
CN(Cc1ccccc1)C(=O)c1cccc(NC(=O)Cc2ccc(NC(=O)C3CCCN(S(=O)(=O)c4cccc([N+](=O)[O-])c4)C3)cc2)c1 (stereo not given)	nt	-2.7	nt	nt	nt	nt
Cc1ccc([C@@H]2C[C@H]3[C@@H](CN2S(=O)(=O)c2ccc(Cl)cc2)C(=O)C[C@@H](c2cccc(Cl)c2)N3S(=O)(=O)c2ccc(C)cc2)cc1	nt	0.2	1.1	-3.4	-0.6	nt
Cc1c(Cl)cccc1NC(=S)NCc1cccs1	57.1*	0.5	-3.3	19.8	-1.1	68.8*
Cc1ccc(C)c(OCc2cc(C(=O)N3CCc4sccc4C3)no2)c1	45.8*	-1.4	-1.7	1.0	1.3	81.1*
COC(=O)C1CN(Cc2ccccc2)CCS(=O)(=O)N1Cc1cn(Cc2ccccc2)nn1 (stereo not given)	nt	-3.4	nt	nt	nt	nt
Cc1ccc(OCc2nnc(SCC(=O)c3ccccc3)n2-c2ccccc2)cc1	74.5*	-2.9	2.1	2.6	9.9	77.6*
Cn1cccc1C(=O)NC(=O)COC(=O)c1cc(S(=O)(=O)N2CCCCC2)ccc1Cl	51.2*	-1.3	0.1	-2.2	-0.8	51.6*
CCC(C)N(Cc1ccc(OC)cc1OC)S(=O)(=O)c1cc(Br)ccc1Br (stereo not given)	nt	-3.4	nt	nt	nt	nt
CC1(C(=O)Nc2ccc3c(c2)OCCO3)CN(S(C)(=O)=O)CC(=O)N1CCc1ccccc1F (stereo not given)	nt	-0.6	nt	0.1	nt	nt
O=C(NC(Cc1ccccc1)C(=O)O)OCC1c2ccccc2-c2ccccc21 (stereo not given)	43.8*	-3.3	-2.7	0.7	7.9	62.8*
COC(=O)[C@]1(CNC(C)=O)CC(=O)N(Cc2ccc(Cl)cc2)[C@@H]1c1ccc(OC)cc1	nt	-4.7	nt	nt	nt	nt
COC(=O)[C@]12C[C@H](CC(=O)NCC3CCCCC3)C(=O)N(CCc3ccc(OC)c(OC)c3)C1=C[C@H](C(C)C)O[C@@H]2C1CC1	nt	-3.2	nt	nt	nt	nt
COc1ccc2c(c1OC)C(=O)OC2Nc1nc(-c2cccc([N+](=O)[O-])c2)cs1 (stereo not given)	52.0*	1.9	0.0	2.9	-2.1	70.8*
C[C@@H]1C(=O)N2N=Cc3cc4ccccc4cc3[C@H]2N2N=Cc3cc4ccccc4cc3[C@@H]12	nt	-2.5	nt	nt	nt	nt
COc1ccc2cc(CN(Cc3cccs3)Cc3nnnn3Cc3ccccc3)c(=O)[nH]c2c1	51.1*	-2.1	-3.6	8.4	5.0	53.7*
Cc1nn(Cc2c(F)c(F)c(F)c(F)c2F)c(C)c1NC(=O)c1cccc(COc2ccc(Cl)cc2)c1	56.7*	-0.4	0.7	-2.5	7.7	68.2*
Cc1ccccc1Cn1cc(COC(=O)N(C)Cc2ccccc2)nn1	nt	-3.1	nt	nt	nt	nt
c1ccc(-c2cnc(-c3cccnc3)o2)cc1	-13.3	0.8	-1.3	-1.7	4.0	nt
COc1ccc(C(=O)NNC(=S)NC(=O)c2cc(-c3ccccc3)nc3ccccc23)cc1	-4.0	-2.8	-2.8	34.4	15.1	nt

Screening results as filed in PubChem BioAssay.
